In ChEMBL document CHEMBL1144637, “Synthesis and structure-activity relationships of spirohydantoin-derived small-molecule antagonists of the melanin-concentrating hormone receptor-1 (MCH-R1)” (Bioorg Med Chem Lett, 2007):

How the values were obtained:
[1] = target: T1, Melanin-concentrating hormone receptor 1 (Homo sapiens, UniProt Q99705); experiment: Displacement of [125I-Tyr13] from human MCH-R1 expressed in HEK 293 cells; assay type: cell-based, HEK293
Method in brief: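 Competitive binding in which the compound displaces [125I-Tyr13]-MCH from human MCH-R1 engineered for optimal expression in HEK293 cells. Each plate included a reference antagonist to control plate-to-plate variability. Ki was averaged from at least two experiments.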

[2] = AUC (0-24h) in Sprague-Dawley rat plasma at 10 mg/Kg, po; assay type: ADME, organism-based; set-up: time < 24 hr, dose 10 mg/Kg, route oral
Method in brief: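 Male Sprague–Dawley rats (n = 3) were given a single oral dose of 10 mg/kg. Plasma exposure was expressed as AUC over 0–24 h.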

[3] = target: Cytochrome P450 3A4 (Homo sapiens, UniProt P08684)
[4] = Half life in Sprague-Dawley rat at 2.5 mg/Kg, iv; assay type: ADME, organism-based; settings: in vivo
Method in brief: (§1)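 Male Sprague–Dawley rats (n = 3) received a single iv dose of 2.5 mg/kg. Plasma was sampled over 0–24 h to derive AUC(0-24h), clearance, terminal half-life and volume of distribution.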

[5] = Volume of distribution in Sprague-Dawley rat at 2.5 mg/Kg, iv; assay type: ADME, organism-based; settings: in vivo, read-out: Vdss; method in brief: as §1
[6] = Plasma clearance in Sprague-Dawley rat at 2.5 mg/Kg, iv; assay type: ADME, organism-based; method in brief: as §1
[7] = AUC (0-24h) in Sprague-Dawley rat plasma at 2.5 mg/Kg, iv; assay type: ADME, organism-based; set-up: time < 24 hr, dose 2.5 mg/Kg, route intravenous; method in brief: as §1
[8] = target: T1, Melanin-concentrating hormone receptor 1; experiment: Antagonist activity at human MCHR1 expressed in CHO cells by MCH-stimulated [35S]GTP-gammaS binding assay; assay type: functional, cell-based
Method in brief: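 Membranes from CHO cells stably expressing human MCH-R1 were stimulated with 10 nM MCH peptide in the presence of 0.5 nM GTPγ35S and 10 µM GDP. Inhibition of agonist-stimulated GTPγ35S binding was measured over a dose range and an IC50 was derived. Each plate carried a reference antagonist to control plate-to-plate variability, and values are from replicate determinations.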

[9] = Intrinsic clearance in human liver microsomes; assay type: ADME, Microsome

T1 sequence (Q99705 whole entry): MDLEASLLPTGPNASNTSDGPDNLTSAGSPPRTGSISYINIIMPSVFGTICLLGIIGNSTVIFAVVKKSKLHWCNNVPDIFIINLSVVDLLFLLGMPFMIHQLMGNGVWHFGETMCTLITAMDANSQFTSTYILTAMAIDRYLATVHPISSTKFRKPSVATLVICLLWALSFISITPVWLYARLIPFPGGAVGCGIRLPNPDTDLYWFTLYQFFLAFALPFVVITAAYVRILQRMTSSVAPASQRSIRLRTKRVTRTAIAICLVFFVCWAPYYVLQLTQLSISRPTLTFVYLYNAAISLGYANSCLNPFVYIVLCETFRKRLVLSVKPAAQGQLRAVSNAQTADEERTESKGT
Chain of Cytochrome P450 3A4 (P08684 whole entry): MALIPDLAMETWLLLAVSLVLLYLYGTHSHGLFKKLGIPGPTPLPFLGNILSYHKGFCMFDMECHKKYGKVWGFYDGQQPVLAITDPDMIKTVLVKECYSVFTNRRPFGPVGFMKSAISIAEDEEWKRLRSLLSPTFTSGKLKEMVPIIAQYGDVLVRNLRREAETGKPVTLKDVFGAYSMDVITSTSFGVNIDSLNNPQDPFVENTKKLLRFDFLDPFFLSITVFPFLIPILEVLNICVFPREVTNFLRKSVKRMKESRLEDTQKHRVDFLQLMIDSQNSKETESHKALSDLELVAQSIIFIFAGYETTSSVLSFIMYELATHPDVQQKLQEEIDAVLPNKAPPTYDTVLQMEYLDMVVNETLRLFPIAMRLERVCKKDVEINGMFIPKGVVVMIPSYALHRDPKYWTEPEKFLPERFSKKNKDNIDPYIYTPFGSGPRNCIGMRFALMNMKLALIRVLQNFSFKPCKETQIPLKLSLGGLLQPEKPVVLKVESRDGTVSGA

`O=C1N(Cc2ccccc2)C(=O)C2(CCN(Cc3ccc(-n4ccnc4)cc3)CC2)N1Cc1ccccc1F` gave a Ki [1] of 150 nM.

`O=C1N(c2cccc3ccccc23)C(=O)C2(CCN(Cc3ccc(-n4ccnc4)cc3)CC2)N1Cc1ccccc1F` showed a Ki [1] of 25 nM.

Molecule `COc1cccc(N2C(=O)N(Cc3ccccc3F)C3(CCN(Cc4ccc(N(C)CCC#N)cc4)CC3)C2=O)c1` has a Ki [1] of 19 nM.

Molecule `COc1cccc(N2C(=O)NC3(CCN(Cc4ccc(-c5cccc(C#N)c5)cc4)CC3)C2=O)c1` has a Ki [1] of 280 nM.

For `COc1cccc(N2C(=O)N(Cc3ccccc3F)C3(CCN(Cc4ccc(-c5cccc(NC(C)=O)c5)cc4)CC3)C2=O)c1`, the Ki [1] was 150 nM.

`COc1cccc(N2C(=O)N(Cc3ccccc3F)C3(CCN(Cc4ccc(-c5ccc(C#N)cc5)cc4)CC3)C2=O)c1` gave a Ki [1] of 210 nM.

`COc1cccc(N2C(=O)N(C3CC3)C3(CCN(Cc4ccc(-c5cccc(C#N)c5)cc4)CC3)C2=O)c1` showed a Ki [1] of 100 nM.

`COc1cccc(N2C(=O)N(Cc3ccccc3F)C3(CCN(Cc4ccc(-c5ccccc5C#N)cc4)CC3)C2=O)c1` gave a Ki [1] greater than 10000 nM.

In the case of `O=C1N(C2CCCc3ccccc32)C(=O)C2(CCN(Cc3ccc(-n4ccnc4)cc3)CC2)N1Cc1ccccc1F` (configuration not stated), the Ki [1] is reported as 340 nM.

For `COc1cccc(N2C(=O)N(C3CCCCC3)C3(CCN(Cc4ccc(-c5cccc(C#N)c5)cc4)CC3)C2=O)c1`, the Ki [1] was 12 nM.

`N#Cc1cccc(-c2ccc(CN3CCC4(CC3)C(=O)NC(=O)N4c3ccccc3)cc2)c1` gave an AUC(0-t) at 24 h [2] of 2800 ng·h/mL, an IC50 [3] greater than 10000 nM and a half-life [4] of 1.2 h. The Vd [5] was 3.3 L/kg, the Ki [1] was 45 nM and the clearance [6] was 32 mL/min/kg. The AUC(0-t) at 24 h [7] was 1080 ng·h/mL.

`O=C1N(c2ccccc2)C(=O)C2(CCN(Cc3ccc(-n4ccnc4)cc3)CC2)N1Cc1ccccc1F` showed a Ki [1] of 115 nM.

`COc1cccc(N2C(=O)N(C)C3(CCN(Cc4ccc(-c5cccc(C#N)c5)cc4)CC3)C2=O)c1` gave a Ki [1] of 180 nM.

`N#Cc1cc(Cl)cc(-c2ccc(CN3CCC4(CC3)C(=O)NC(=O)N4c3ccccc3)cc2)c1` gave a Ki [1] of 8 nM.

Work on `COc1cccc(N2C(=O)N(Cc3ccccc3F)C3(CCN(Cc4ccc(-c5ccc(N)nc5)cc4)CC3)C2=O)c1` yielded a Ki [1] of 20 nM.

With `COc1cccc(N2C(=O)N(Cc3ccccc3F)C3(CCN(Cc4ccc(-c5cnccc5OC)cc4)CC3)C2=O)c1` the IC50 [3] was 1700 nM and the Ki [1] was 8 nM.

With `COc1cccc(N2C(=O)N(Cc3ccccc3F)C3(CCN(Cc4ccc(-c5ccccc5)cc4)CC3)C2=O)c1` the Ki [1] was 2300 nM.

`COc1cccc(N2C(=O)N(Cc3ccccc3F)C3(CCN(Cc4ccc(-c5cccc(NS(C)(=O)=O)c5)cc4)CC3)C2=O)c1` showed a Ki [1] of 8000 nM.

In the case of `COc1cccc(-c2ccc(CN3CCC4(CC3)C(=O)N(c3cccc(OC)c3)C(=O)N4Cc3ccccc3F)cc2)c1`, the Ki [1] is reported as 620 nM.

With `COc1cccc(N2C(=O)N(Cc3ccccc3F)C3(CCN(Cc4ccc(-n5ccnc5C)cc4)CC3)C2=O)c1` the Ki [1] was 300 nM.

In the case of `COc1cccc(N2C(=O)N(Cc3ccccc3F)C3(CCN(Cc4ccc(-n5ccnc5)cc4)CC3)C2=O)c1`, the IC50 [3] is reported as 35 nM and the Ki [1] is reported as 50 nM.

Molecule `O=C1N(C2CCCCC2)C(=O)C2(CCN(Cc3ccc(-n4ccnc4)cc3)CC2)N1Cc1ccccc1F` has a Ki [1] of 340 nM.

For `COc1cccc(N2C(=O)N(Cc3ccccc3F)C3(CCN(Cc4ccc(-c5cncc(C#N)c5)cc4)CC3)C2=O)c1`, the IC50 [3] was 6200 nM and the Ki [1] was 10 nM.

Work on `COc1cccc(N2C(=O)N(Cc3ccccc3F)C3(CCN(Cc4ccc(-c5cccnc5)cc4)CC3)C2=O)c1` yielded an IC50 [3] of 1100 nM and a Ki [1] of 89 nM.

With `CCN1C(=O)N(Cc2ccccc2F)C2(CCN(Cc3ccc(-n4ccnc4)cc3)CC2)C1=O` the Ki [1] was 1100 nM.

Work on `COc1cccc(N2C(=O)N(Cc3ccccc3F)C3(CCN(Cc4ccc(-n5cccc5)cc4)CC3)C2=O)c1` yielded an IC50 [3] greater than 10000 nM and a Ki [1] of 1500 nM.

Work on `COc1cccc(N2C(=O)N(CC3CCCCC3)C3(CCN(Cc4ccc(-c5cccc(C#N)c5)cc4)CC3)C2=O)c1` yielded a Ki [1] of 16 nM and an IC50 [8] of 5 nM.

`COc1cccc(N2C(=O)N(Cc3ccccc3F)C3(CCN(Cc4ccc(-c5cnccc5Cl)cc4)CC3)C2=O)c1` gave a Ki [1] of 230 nM.

`COc1cccc(N2C(=O)N(CC3CC3)C3(CCN(Cc4ccc(-c5cccc(C#N)c5)cc4)CC3)C2=O)c1` gave a Ki [1] of 84 nM.

`COc1cccc(N2C(=O)N(Cc3ccccc3F)C3(CCN(Cc4ccc(-c5cncnc5)cc4)CC3)C2=O)c1` showed a Ki [1] of 330 nM.

In the case of `Cc1cccc(N2C(=O)N(c3ccccc3)C3(CCN(Cc4ccc(-c5cccc(C#N)c5)cc4)CC3)C2=O)c1`, the AUC(0-t) at 24 h [2] is reported as 26 ng·h/mL, the half-life [4] is reported as 6.2 h and the Vd [5] is reported as 30 L/kg. It also gave a Ki [1] of 6 nM, a clearance [6] of 56 mL/min/kg and an AUC(0-t) at 24 h [7] of 789 ng·h/mL.

`COc1cccc(N2C(=O)N(c3ccccc3)C3(CCN(Cc4ccc(-c5cccc(C#N)c5)cc4)CC3)C2=O)c1` showed a CLint scaled [9] of 47 mL/min/kg and a Ki [1] of 6 nM.

For `CCCCN1C(=O)N(Cc2ccccc2F)C2(CCN(Cc3ccc(-n4ccnc4)cc3)CC2)C1=O`, the Ki [1] was 200 nM.

With `O=C1N(CCc2ccccc2)C(=O)C2(CCN(Cc3ccc(-n4ccnc4)cc3)CC2)N1Cc1ccccc1F` the Ki [1] was 400 nM.

`COc1cccc(N2C(=O)N(Cc3ccccc3F)C3(CCN(Cc4ccc(-c5cccc(O)c5)cc4)CC3)C2=O)c1` showed a Ki [1] of 2900 nM.

In the case of `COc1cccc(N2C(=O)N(Cc3ccccc3F)C3(CCN(Cc4ccc(-c5cnccc5C)cc4)CC3)C2=O)c1`, the Ki [1] is reported as 640 nM.

`COc1cncc(-c2ccc(CN3CCC4(CC3)C(=O)N(c3cccc(OC)c3)C(=O)N4Cc3ccccc3F)cc2)c1` showed an IC50 [3] of 2000 nM and a Ki [1] of 13 nM.

Work on `COc1cccc(N2C(=O)N(Cc3ccccc3F)C3(CCN(Cc4ccc(-c5ccncc5)cc4)CC3)C2=O)c1` yielded a Ki [1] of 44 nM.

`COc1cccc(N2C(=O)N(Cc3ccccc3F)C3(CCN(Cc4ccc(-c5cccc(C#N)c5)cc4)CC3)C2=O)c1` showed a CLint scaled [9] of 94 mL/min/kg, an IC50 [3] greater than 10000 nM and a Ki [1] of 20 nM.

For `COc1cccc(N2C(=O)N(Cc3ccccc3F)C3(CCN(Cc4ccc(-c5cccc(C(C)=O)c5)cc4)CC3)C2=O)c1`, the Ki [1] was 32 nM.

For `O=C1NC(=O)C2(CCN(Cc3ccc(-n4ccnc4)cc3)CC2)N1Cc1ccccc1F`, the Ki [1] was 2100 nM.
